Results on one compound are retold here after ChEMBL document CHEMBL4014347, “Targeting Mycolic Acid Transport by Indole-2-carboxamides for the Treatment of Mycobacterium abscessus Infections” (J Med Chem, 2017).

The subject of data set [1] is Mycobacteroides abscessus. The experiment in a line: Antibacterial activity against CF patient derived Mycobacterium abscessus subsp. abscessus isolate 2648 rough variant after 3 to 5 days by two fold serial dilution method. Format: functional. Summed up:
(§1)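 Broth microdilution in cation-adjusted Mueller−Hinton broth per CLSI; inoculum 5 × 10^6 CFU/mL of exponential-phase bacteria; two-fold serial dilutions, solvent-only wells as control; 30 °C for 3−5 days; MIC read visually and confirmed by absorbance at 560 nm; triplicate on three independent occasions.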

In data set [2] the test system is Mycobacteroides abscessus. Description: Antibacterial activity against non CF patient derived Mycobacterium abscessus subsp. abscessus isolate CIP104536 smooth variant after 3 to 5 days by two fold serial dilution method. The data set is classed as functional. Summed up:
as §1

Data set [3] concerns Mycobacteroides abscessus. Description: Antibacterial activity against Addison's disease patient derived Mycobacterium abscessus subsp. massiliense isolate CIP108297 smooth variant after 3 to 5 days by two fold serial dilution method. Format: functional. In a few lines:
as §1

Data set [4] relates to Mycobacteroides abscessus. Description: Antibacterial activity against CF patient derived Mycobacterium abscessus subsp. massiliense isolate 212 smooth variant after 3 to 5 days by two fold serial dilution method. The data set is classed as functional. In a few lines:
as §1

Data set [5] deals with Mycobacteroides abscessus. Description: Antibacterial activity against CF patient derived Mycobacterium abscessus subsp. massiliense isolate 185 smooth variant after 3 to 5 days by two fold serial dilution method. Format: functional. Summed up: as §1
The subject of data set [6] is Mycobacteroides abscessus. The experiment in a line: Antibacterial activity against CF patient derived Mycobacterium abscessus subsp. massiliense isolate 100 smooth variant after 3 to 5 days by two fold serial dilution method. The data set is classed as functional. In a few lines:
as §1

Data set [7] deals with Mycobacteroides abscessus. Description: Antibacterial activity against CF patient derived Mycobacterium abscessus subsp. massiliense isolate 120 smooth variant after 3 to 5 days by two fold serial dilution method. Format: functional. Summed up: as §1
Data set [8] can be described thus: Antibacterial activity against CF patient derived Mycobacterium abscessus subsp. bolletii isolate 108 rough variant after 3 to 5 days by two fold serial dilution method. Format: functional. The note with it: Mycobacteroides abscessus. In a few lines:
as §1

The nature of data set [9]: Antibacterial activity against non CF patient derived Mycobacterium abscessus subsp. bolletii isolate 17 smooth variant after 3 to 5 days by two fold serial dilution method. Format: functional. The note with it: Mycobacteroides abscessus. In a few lines:
as §1

Data set [10] can be described thus: Antibacterial activity against CF patient derived Mycobacterium abscessus subsp. bolletii isolate 97 smooth variant after 3 to 5 days by two fold serial dilution method. The data set is classed as functional. The note with it: Mycobacteroides abscessus. Summed up:
as §1

The nature of data set [11]: Antibacterial activity against CF patient derived Mycobacterium abscessus subsp. bolletii isolate 114 smooth variant after 3 to 5 days by two fold serial dilution method. Format: functional. The note with it: Mycobacteroides abscessus. In a few lines: as §1
The nature of data set [12]: Antibacterial activity against Mycobacterium abscessus subsp. bolletii isolate CIP108541 smooth variant after 3 to 5 days by two fold serial dilution method. The data set is classed as functional. The note with it: Mycobacteroides abscessus. In a few lines: as §1
For data set [13], the system named is Mycobacteroides abscessus. The experiment in a line: Antibacterial activity against Mycobacterium abscessus CIP104536 smooth variant assessed as reduction in viable colony forming unit at […] after 4 days by time-kill assay. The data set is classed as functional.
Data set [14] relates to Mycobacteroides abscessus. Description: Antibacterial activity against Mycobacterium abscessus CIP104536 smooth variant harboring pMV261 MAB_4508 wild type at 0.5 to 1 ug/ml after 3 days. Format: functional. Summed up:
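M. abscessus overexpressing wild-type or A309P MAB_4508 from pMV261 plated on 7H10 agar with 10% OADC containing drug; plates incubated at 30 °C for 3 days before growth inspection.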

Data set [15] in a line: Protein binding in mouse plasma at 5 uM after 10 mins by LC-MS/MS analysis. Format: ADME, cell-free. The note with it: read-out: PPB (converted). Summed up: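 Ultracentrifugation method: 5 μM compound in mouse or rat plasma (from DMSO stock), 10 min at 37 °C; total concentration from incubated plasma, unbound from middle-layer supernatant after 200000g for 4.5 h; niflumic acid internal standard, acetonitrile, filtered, LC-MS/MS.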

The nature of data set [16]: Permeability of the compound at 25 uM at pH 7.4 after 4 hrs by LC-MS based PAMPA. Format: physicochemical. To be noted: read-out: permeability. In a few lines:
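PAMPA: 25 μM compound in aqueous buffer at pH 7.4 or 5.0 (pH adjusted with NaOH) in donor plate, triplicate; acceptor membrane coated with GIT-0 lipid, acceptor sink buffer; 4 h at 25 ± 2 °C; donor and acceptor solutions analysed by LC-MS (UPLC).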
(In general: In PAMPA a lipid-coated filter parts donor from acceptor wells.)

Another data set concerns the target Cytochrome P450 2C9 (Homo sapiens, UniProt P11712). The experiment in a line: Inhibition of CYP2C9 in human liver microsomes preincubated for 5 mins followed by NADPH addition measured after 10 mins by LC-MS/MS analysis. The data set is classed as ADME. (Liver microsomes are a subcellular fraction often used to study metabolism.)
A further data set deals with Cytochrome P450 2D6 (Homo sapiens, UniProt P10635). Description: Inhibition of CYP2D6 in human liver microsomes preincubated for 5 mins followed by NADPH addition measured after 10 mins by LC-MS/MS analysis. Format: ADME.
Cytochrome P450 2D6, sequence (P10635 whole entry): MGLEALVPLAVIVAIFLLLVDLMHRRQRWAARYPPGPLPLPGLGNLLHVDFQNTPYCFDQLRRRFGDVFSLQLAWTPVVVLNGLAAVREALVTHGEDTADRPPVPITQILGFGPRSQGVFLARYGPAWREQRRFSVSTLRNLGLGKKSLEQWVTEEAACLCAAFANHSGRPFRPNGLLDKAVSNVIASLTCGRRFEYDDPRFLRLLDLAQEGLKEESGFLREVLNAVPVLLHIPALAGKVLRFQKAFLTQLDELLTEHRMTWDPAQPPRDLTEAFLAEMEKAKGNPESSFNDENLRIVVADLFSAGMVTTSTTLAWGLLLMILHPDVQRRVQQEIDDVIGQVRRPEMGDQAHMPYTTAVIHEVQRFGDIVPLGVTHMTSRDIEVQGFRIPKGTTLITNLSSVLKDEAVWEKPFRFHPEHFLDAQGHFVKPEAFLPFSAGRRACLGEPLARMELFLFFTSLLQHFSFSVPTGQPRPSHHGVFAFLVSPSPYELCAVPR
The target of another data set is CYP3A4 (Homo sapiens, UniProt P08684). The experiment in a line: Inhibition of CYP3A4 in human liver microsomes preincubated for 5 mins followed by NADPH addition at 10 uM measured after 5 mins by LC-MS/MS analysis relative to control. Format: ADME.
CYP3A4, sequence (P08684 whole entry): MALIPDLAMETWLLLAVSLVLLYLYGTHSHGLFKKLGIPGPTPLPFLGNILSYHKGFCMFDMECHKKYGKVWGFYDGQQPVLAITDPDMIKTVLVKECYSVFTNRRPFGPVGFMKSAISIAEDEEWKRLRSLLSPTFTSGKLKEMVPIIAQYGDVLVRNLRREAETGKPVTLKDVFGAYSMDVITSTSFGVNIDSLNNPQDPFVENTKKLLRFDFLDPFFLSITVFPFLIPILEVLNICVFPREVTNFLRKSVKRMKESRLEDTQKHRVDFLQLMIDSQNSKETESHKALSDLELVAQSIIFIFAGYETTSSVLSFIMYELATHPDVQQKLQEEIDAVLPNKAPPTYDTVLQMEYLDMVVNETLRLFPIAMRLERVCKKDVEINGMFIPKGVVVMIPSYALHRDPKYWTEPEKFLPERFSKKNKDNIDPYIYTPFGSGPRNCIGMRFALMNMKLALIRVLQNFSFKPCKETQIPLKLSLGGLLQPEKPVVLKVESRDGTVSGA
The target in a further data set is CYP2D6 (Homo sapiens, UniProt P10635). Description: Inhibition of CYP2D6 in human liver microsomes preincubated for 5 mins followed by NADPH addition at 10 uM measured after 10 mins by LC-MS/MS analysis relative to control. The data set is classed as ADME.
CYP2D6, sequence (P10635 whole entry): as the sequence (P10635 whole entry) above
The next data set deals with Liver. The experiment in a line: Intrinsic clearance in rat liver microsomes at 0.5 uM in presence of NADPH by LC-MS/MS analysis. Format: ADME, microsome. In a few lines: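 Compound (0.5 μM) incubated with mouse or rat liver microsomes plus NADPH regenerating system; aliquots every 3 min over 30 min analysed for parent by LC-MS/MS; monoexponential decay rate normalized to microsomal protein, expressed as mL/min/g liver.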

Data set [17] relates to Salmonella typhimurium. The experiment in a line: Mutagenicity in Salmonella typhimurium TA98 in presence of rat liver S9 fraction assessed as increase in revertant colonies at 0.24 to 500 ug/well after 72 hrs by Ames test relative to control. The data set is classed as toxicity. The note with it: salmonella enterica subsp. enterica serovar typhimurium, s9, 72 h. Summed up: (§2)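 Reverse mutation at histidine locus in S. typhimurium TA98 (frameshift) and TA100 (base-pair substitution), with and without S9; 0.24−500 μg/well; 37 ± 2 °C for 72 h, triplicates; DMSO vehicle; sodium azide, 2-nitrofluorene, 2-aminoanthracene positive controls; positive if revertants rise ≥2-fold over negative control dose-dependently.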
On the technique in general: The Ames test uses bacterial strains that need an amino acid and regain growth without it when mutated back.

Data set [18] has as its system Salmonella typhimurium. The experiment in a line: Mutagenicity in Salmonella typhimurium TA100 in presence of rat liver S9 fraction assessed as increase in revertant colonies at 0.24 to 500 ug/well after 72 hrs by Ames test relative to control. The data set is classed as toxicity. The note with it: salmonella enterica subsp. enterica serovar typhimurium, s9, 72 h. In a few lines: as §2

Data set [19] relates to Salmonella typhimurium. Description: Mutagenicity in Salmonella typhimurium TA100 assessed as increase in revertant colonies at 0.24 to 500 ug/well after 72 hrs by Ames test relative to control. Format: toxicity. The note with it: salmonella enterica subsp. enterica serovar typhimurium. Summed up:
as §2

Converted amounts (≈) assume the structure as drawn. The source made the active and inactive calls.

Cytochrome P450 2C9, sequence (P11712 whole entry): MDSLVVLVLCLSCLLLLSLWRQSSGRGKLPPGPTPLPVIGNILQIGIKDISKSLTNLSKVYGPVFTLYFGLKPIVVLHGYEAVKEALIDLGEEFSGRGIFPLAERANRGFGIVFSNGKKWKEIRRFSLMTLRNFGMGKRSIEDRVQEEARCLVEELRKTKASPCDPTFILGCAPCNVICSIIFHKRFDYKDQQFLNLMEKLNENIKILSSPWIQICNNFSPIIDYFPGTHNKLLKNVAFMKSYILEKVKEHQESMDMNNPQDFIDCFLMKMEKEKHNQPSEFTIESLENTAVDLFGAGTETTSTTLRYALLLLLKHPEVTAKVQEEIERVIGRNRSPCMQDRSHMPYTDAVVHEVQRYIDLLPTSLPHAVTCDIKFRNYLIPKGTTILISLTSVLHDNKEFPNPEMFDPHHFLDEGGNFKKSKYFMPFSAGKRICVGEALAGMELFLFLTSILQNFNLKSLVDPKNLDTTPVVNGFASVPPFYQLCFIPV

For `O=C(NC1CCCCCC1)c1cc2c(Cl)cc(Cl)cc2[nH]1`, the MIC in data set [1], in data set [2], in [3], in data set [4], in data set [5] and in data set [6] was 0.125 µg/mL (≈ 0.384 µM) in each case. Moreover, the MIC in data set [7] was determined as 0.125 µg/mL (≈ 0.384 µM); in [8], 0.25 µg/mL (≈ 0.769 µM); in [9] it was 0.125 µg/mL (≈ 0.384 µM); in data set [10] it was 0.125 µg/mL (≈ 0.384 µM); in [11] it was 0.125 µg/mL (≈ 0.384 µM); in data set [12] it was 0.125 µg/mL (≈ 0.384 µM). For the same compound, the result in data set [13] and in data set [14] was Active. Moreover, the fraction unbound at 10 min, 5 µM in [15] was 0.011. For the same compound, in data set [16], the Papp at 4 h, 25 µM amounted to 0.2 ×10⁻⁶ cm/s. Besides, the 50% inhibitory concentration (IC50) against Cytochrome P450 2C9 and at Cytochrome P450 2D6 was at most 20 µM each time. At CYP3A4, this compound registered an inhibition at 5 min, 10 µM of 1%. On CYP2D6, this compound returned an inhibition at 10 min, 10 µM of 10%. In addition, the CLH in the data set with Liver turned out to be 6.3 mL/min/g. Moreover, the “fold change (FC)” value with Salmonella typhimurium [17], in the data set with Salmonella typhimurium [18] and in the data set on Salmonella typhimurium [19] was below 2 throughout.

A word on the MIC: it is the smallest concentration in the dilution series that meets the test's criterion for growth inhibition. High values mean a need for much substance, low ones inhibition by little substance. The IC50 is the midpoint of a concentration-inhibition curve. Lower therefore signals greater potency in that assay. Usually inhibition stands for the share of the control response that was lost under treatment. Read a high inhibition as a response far below the control.
